Data: paper PMC2233905 (The Journal of General Physiology, 2004)

Legend:
[1] = tested on: IRK1 inward rectifier K^+ channels; settings: concentrations up to 10 μM; ref Suessbrich et al., 1996; cited from earlier work
[2] = Ionization: pKa and calculated protonated fractions; format: physicochemical
How it was run: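 Fractions of unprotonated, monoprotonated and diprotonated test compound were calculated from its two pKa values at pH 6.4, 7.4 and 8.4. The diprotonated percentage was 100 × [H+]2 divided by the summed-species denominator. Protonated fractions in the pH 7.4 recording solution were predicted the same way.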

[3] = target: T1, hEag1 channels (Homo sapiens, UniProt O95259); assay: Whole-cell patch-clamp of hEag1 currents in stably transfected HEK-293 cells; format: cell-based
T1 sequence (O95259 1-989): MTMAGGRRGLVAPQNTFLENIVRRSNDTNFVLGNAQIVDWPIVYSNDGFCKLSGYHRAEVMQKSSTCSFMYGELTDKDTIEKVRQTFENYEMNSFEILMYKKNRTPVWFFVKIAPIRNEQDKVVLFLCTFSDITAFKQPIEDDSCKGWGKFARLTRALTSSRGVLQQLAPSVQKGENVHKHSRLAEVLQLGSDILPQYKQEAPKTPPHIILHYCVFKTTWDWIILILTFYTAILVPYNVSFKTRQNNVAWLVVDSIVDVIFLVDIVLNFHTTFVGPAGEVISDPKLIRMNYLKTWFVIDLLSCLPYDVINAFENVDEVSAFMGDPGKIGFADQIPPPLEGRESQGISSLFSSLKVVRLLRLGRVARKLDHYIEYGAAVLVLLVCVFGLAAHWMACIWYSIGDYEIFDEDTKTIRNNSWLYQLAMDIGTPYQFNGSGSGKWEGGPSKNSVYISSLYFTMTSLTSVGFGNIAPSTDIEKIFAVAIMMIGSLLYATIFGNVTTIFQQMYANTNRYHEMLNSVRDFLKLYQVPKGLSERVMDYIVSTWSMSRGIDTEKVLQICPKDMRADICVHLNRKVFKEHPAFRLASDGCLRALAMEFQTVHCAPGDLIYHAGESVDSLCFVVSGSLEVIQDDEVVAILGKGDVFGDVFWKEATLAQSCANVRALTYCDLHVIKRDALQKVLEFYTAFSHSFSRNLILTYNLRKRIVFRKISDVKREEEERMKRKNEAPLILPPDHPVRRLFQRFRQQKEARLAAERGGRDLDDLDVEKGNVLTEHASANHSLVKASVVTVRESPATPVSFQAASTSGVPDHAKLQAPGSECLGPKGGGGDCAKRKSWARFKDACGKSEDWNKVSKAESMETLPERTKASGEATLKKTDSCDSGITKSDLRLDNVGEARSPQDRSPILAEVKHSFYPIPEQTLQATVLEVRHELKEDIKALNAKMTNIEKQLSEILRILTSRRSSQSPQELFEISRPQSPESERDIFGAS

[4] = tested on: Eag-like channels 2 (hELK2); settings: ref Becchetti et al., 2002; cited from earlier work
[5] = tested on: breast cancer cells; settings: ref Ouadid-Ahidouch et al., 2001; cited from earlier work
[6] = target: T1, hEag1 channels; assay: Cell-attached patch recordings of hEag1 currents, drug in bath; format: cell-based; settings: 140 mM external K+, 60 mV
How it was run: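 hEag1-expressing cells grown 24–72 h on poly-L-lysine-coated coverslips; cell-attached patches at room temperature. Bath held 140 mM K+; pipette held control external solution (160 NaCl, 2.5 KCl, 2 CaCl2, 1 MgCl2, 10 HEPES, pH 7.4) without glucose. 1-s steps to 60 mV from −70 mV were recorded before, during and after washout of bath-applied drug.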

[7] = target: T1, hEag1 channels; assay: hEag1 channels expressed in Xenopus oocytes; format: cell-based
[8] = tested on: Kv1.1; settings: concentrations up to 10 μM; ref Suessbrich et al., 1996; cited from earlier work
[9] = target: T1, hEag1 channels; assay: Inside-out patch recordings of hEag1 currents; format: cell-based; settings: for rate of block: inside-out, 500 nM astemizole
How it was run: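 Inside-out patches from hEag1-expressing cells at room temperature. Pipette: 145 NaCl, 5 KCl, 3 CaCl2, 1 MgCl2, 10 HEPES/NaOH pH 7.4. Successive 6-s pulses at 80 mV with drug applied for 2.5 s. Current ratios to preapplication traces were fitted with a single exponential to give the block time constant.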

[10] = tested on: outward currents of ventricular cardiomyocytes; settings: concentrations <10 μM; ref Berul and Morad, 1995; cited from earlier work
[11] = target: T1, hEag1 channels; assay: Outside-out patch recordings of hEag1 currents; format: cell-based
How it was run: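 Outside-out patches from hEag1-expressing cells at room temperature. Successive 6-s recordings at 80 mV; drug applied to the extracellular face for 2.5 s, then removed. Currents were divided point-wise by control traces, and the time course was fitted with a single exponential to give the block or equilibration time constant and the steady-state fraction blocked.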

[12] = 10 μM imipramine or 1 μM astemizole
[13] = 200 μM internal TEA, 80 mV, 10 μM imipramine or 1 μM astemizole
[14] = control, 80 mV, 10 μM imipramine or 1 μM astemizole
[15] = nonsaturating concentrations, 80 mV

In the case of COc1ccc(CCN2CCC(Nc3nc4ccccc4n3Cc3ccc(F)cc3)CC2)cc1 [astemizole], the effect on current [1] is given as “no significant effects”, the “Diprotonated form, percentile contribution” value ([2]; pH 6.4, calculated) is given as 13.6% and the “Monoprotonated form, percentile contribution” value ([2]; pH 6.4, calculated) is given as 85.7%. The “Unprotonated form, percentile contribution” value ([2]; pH 6.4, calculated) was 0.7%, the “Diprotonated form, percentile contribution” value ([2]; pH 7.4, calculated) was 1.4% and the “Monoprotonated form, percentile contribution” value ([2]; pH 7.4, calculated) was 91.3%. The “Unprotonated form, percentile contribution” value ([2]; pH 7.4, calculated) was 7.3%, the predicted protonated fraction ([2]; pH 7.4 recording solution) was 93% and the “Diprotonated form, percentile contribution” value ([2]; pH 8.4, calculated) was 0.1%. For the same compound, the “Monoprotonated form, percentile contribution” value ([2]; pH 8.4, calculated) was 55.7%, the “Unprotonated form, percentile contribution” value ([2]; pH 8.4, calculated) was 44.2% and the Kd [3] was 109 nM. The “voltage dependence of block” value [3] was “insensitive to membrane potential”, the current blocked ([3]; 100 nM astemizole in the presence of 5 μM imipramine, 60 mV) was 38 ± 5% and the current blocked ([3]; 100 nM astemizole, control external solution, 60 mV) was 66 ± 3%. The “k of exponential fit to τclose(V) (tail current deactivation)” value [3, 12] was −0.025, the “τ(0) of exponential fit to τclose(V) (tail current deactivation)” value [3, 12] was 10.75 ms and the “τ∞ of exponential fit to τclose(V) (tail current deactivation)” value [3, 12] was 0.75 ms. For the same compound, the “effect on whole-cell current when added to the intracellular solution” value ([3]; 25 μM in intracellular pH 6.4 solution (unpublished data)) was “substantial block”, the “reduction of potency in the presence of internal TEA” value ([3]; 200 μM internal TEA) was ~50% and the current blocked [3, 13] was 42 ± 12%. For the same compound, the τblock [3, 13] was 1084 ± 158 ms, the “effect of external TEA on the block” value ([3]; 7 mM external TEA) was “did not affect” and the IC50 ([3]; IC50(V), voltage-independent line through IC50 data, test potentials 20–120 mV) was 120 nM. The IC50 ([3]; IC50, whole-cell, pHext//pHint 6.4//7.35) was 419 ± 68 nM, the IC50 ([3]; IC50, whole-cell, pHext//pHint 7.4//6.4) was 54 ± 12 nM and the IC50 ([3]; IC50, whole-cell, pHext//pHint 7.4//8.4) was 556 ± 69 nM. For the same compound, the IC50 ([3]; IC50, whole-cell, pHext//pHint 8.4//7.35) was 37 ± 7 nM, the current blocked [3, 14] was 87 ± 3% and the τblock [3, 14] was 317 ± 73 ms. The “slope of logIC50 versus difference between pHext and pHint” value ([3]; linear fit) was −0.53, the “slope of linear fit of τblock^−1 versus concentration” value [3, 15] was 4 s^−1μM^−1 and the “y intercept of linear fit of τblock^−1 versus concentration” value [3, 15] was 0.4 µM. For the same compound, the “time constant of block washout” value ([3]; pHext 7.4, pHint 6.4) was 235 s, the “time course of block onset” value ([3]; pHext 7.4, pHint 6.4, 250 nM astemizole) was 60 s and the “time constant of block washout” value ([3]; pHext 7.4, pHint 8.4) was 25 s. The “time course of block onset” value ([3]; pHext 7.4, pHint 8.4, 5 μM astemizole) was 20 s, the “Hill coefficient of dose–response plot” value ([3]; whole-cell, 80 mV) was 1.32 and the “Hill coefficient of fit to τblock versus concentration” value ([3]; whole-cell, 80 mV) was 1.32. For the same compound, the “time constant of current decay (τblock) at the IC50 concentration” value ([3]; whole-cell, 80 mV) was ~500 ms, the “τblock, maximum of Hill fit” value ([3]; whole-cell, 80 mV) was 1.33 s and the “τblock, minimum of Hill fit” value ([3]; whole-cell, 80 mV) was 0.024 s. For the same compound, the sensitivity to astemizole [4] was “not sensitive”, the “effect on proliferation rate” value [5] was “significant reduction” and the “block of channels in cell-attached patches by bath application” value [6] was “blocked”. For the same compound, the IC50 [7] was ~1500 nM, the effect on current [8] was “no significant effects” and the “time constant of block in inside-out patches” value ([9]; bath pH 6.0, pipette pH 7.4, 80 mV) was 387 ms. The “reversal of block on 2-s washout during the depolarization” value ([9]; inside-out patches) was “did not recover”, the rate of block ([9]; pHint 6.4) was 6.7 ± 2 s⁻¹ and the rate of block ([9]; pHint 7.4) was 2.8 ± 0.2 s⁻¹. The effect on currents [10] was “no effects”, the “time constant of block (equilibration of neutral drug) in outside-out patches” value ([11]; bath pH 6.0, pipette pH 7.4) was 1.7 s and the “rate of the equilibration process across the membrane” value ([11]; outside-out, bath pH 6.0) was 0.6 s⁻¹.
